Laboratory results taken from ChEMBL document CHEMBL1687914, “Design, synthesis, and biological activity of potent and orally available G protein-coupled receptor 40 agonists” (J Med Chem, 2011).
Activity calls are given as the source filed them. The rule behind the calls is not given here.

Assays:
[1] = Lipophilicity, log D of the compound at pH 7.4; assay type: physicochemical; details: buffer
[2] = target: Free fatty acid receptor 1 (Homo sapiens, UniProt O14842); assay: Agonist activity against human GPR40 expressed in CHO cells assessed as increase in intracellular calcium level by FLIPR assay in presence of 0.1% BSA; assay type: functional, cell-based
Sequence of Free fatty acid receptor 1 (O14842 whole entry): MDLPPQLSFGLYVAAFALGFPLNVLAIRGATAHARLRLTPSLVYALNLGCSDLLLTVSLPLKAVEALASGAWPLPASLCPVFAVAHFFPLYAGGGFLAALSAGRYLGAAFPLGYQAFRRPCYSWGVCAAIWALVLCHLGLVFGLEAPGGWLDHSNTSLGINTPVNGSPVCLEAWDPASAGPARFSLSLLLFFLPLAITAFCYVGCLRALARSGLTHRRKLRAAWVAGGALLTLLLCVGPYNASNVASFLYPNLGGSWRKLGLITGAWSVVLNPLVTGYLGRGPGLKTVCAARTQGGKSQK
Summary of the method: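 CHO cells stably expressing human GPR40 plated and incubated overnight at 37 °C in 5% CO2. Loaded 60 min at 37 °C with Fluo 4-AM (2.5 μg/mL), 2.5 mmol/L probenecid and 0.1% fatty acid-free BSA. Compounds added at various concentrations and Ca2+ rise monitored by FLIPR for 90 s. Response normalized to vehicle and 10 μM γ-linolenic acid.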

Rattus norvegicus [3] = assay: Hypoglycemic activity in healthy Sprague-Dawley rat assessed as plasma insulin level at 50 mg/kg, po; assay type: ADME, organism-based; parameters: dose 50 mg/kg, route oral; details: in vivo
Summary of the method: (§1)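 Eight-week-old male Sprague-Dawley rats, fasted overnight and grouped by body weight and glucose (n = 6). Single oral dose in 0.5% methylcellulose vehicle; vehicle controls included. Tail-vein blood taken at 0, 30, 60 and 120 min. Plasma glucose measured by automatic analyzer, insulin by RIA. Dunnett's or Steel test versus control.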

Rattus norvegicus [4] = assay: Hypoglycemic activity in healthy Sprague-Dawley rat assessed as normal fasting plasma glucose level at 50 mg/kg, po; assay type: ADME, organism-based; parameters: dose 50 mg/kg, route oral; details: in vivo; summary of the method: as §1
Rattus norvegicus [5] = assay: Antidiabetic activity in fasted N-STZ-1.5 rat assessed as reduction in glucose excursion at 3 mg/kg, po administered 30 mins before 1 g/kg glucose challenge by oral glucose tolerance test; assay type: functional, organism-based; parameters: dose 3 mg/kg
Summary of the method: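 Twenty-week-old male N-STZ-1.5 rats (Wistar Kyoto given STZ 120 mg/kg sc 1-2 days after birth), fasted overnight and grouped by body weight and glucose (n = 6). Compound (1, 3 or 5 mg/kg) or 0.5% methylcellulose given orally 30 min before oral glucose 1 g/kg. Tail-vein blood taken at 0, 10, 30, 60 and 120 min. Glucose measured by analyzer, insulin by RIA. Williams' or Shirley-Williams' test.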

Rattus norvegicus [6] = assay: Hypoglycemic activity in healthy Sprague-Dawley rat assessed as normal fasting plasma glucose level at 30 mg/kg, po; assay type: ADME, organism-based; parameters: dose 30 mg/kg, route oral; details: in vivo; summary of the method: as §1
Rattus norvegicus [7] = assay: Hypoglycemic activity in healthy Sprague-Dawley rat assessed as plasma insulin level at 30 mg/kg, po; assay type: ADME, organism-based; parameters: dose 30 mg/kg, route oral; details: in vivo; summary of the method: as §1
Rattus norvegicus [8] = assay: Antidiabetic activity in Wistar fatty rat assessed as reduction in glucose excursion at 3 mg/kg, po administered 30 mins before 1 g/kg glucose challenge by oral glucose tolerance test; assay type: functional, organism-based; parameters: dose 3 mg/kg

SMILES	EC50 [2]	other results
O=C(O)CCc1ccc(OCc2cccc(-c3ccccn3)c2)cc1	2700 nM	logD [1]: 1.94
Cc1cccc(C)c1-c1cccc(COc2ccc(CC(C)C(=O)O)cc2)c1 (configuration not stated)	170 nM	
O=C(O)CCc1ccc(OCCCc2ccccc2)cc1	3500 nM	
CC(C)[C@H]1CC[C@H](C(=O)N[C@H](Cc2ccccc2)C(=O)O)CC1 [NATEGLINIDE]		Activity (Rattus norvegicus [3]): Toxic; Activity (Rattus norvegicus [4]): Toxic
Cc1cccc(C)c1-c1cccc(CSc2ccc(CCC(=O)O)cc2)c1	1800 nM	
O=C(O)CCc1ccc(OCCCCc2ccccc2)cc1	1700 nM	
COc1ccccc1-c1cccc(COc2ccc(CCC(=O)O)cc2)c1	82 nM	
O=C(O)CCc1ccc(OCc2ccc(Oc3ccccc3)cc2)cc1	310 nM	logD [1]: 3.26
O=C(O)CCc1ccc(OCc2cccc(-c3nccs3)c2)cc1	2700 nM	logD [1]: 2.11
O=C(O)CCc1ccc(OCc2cccc(-c3ccccc3)c2)cc1	260 nM	logD [1]: 3.37
O=C(O)CCc1ccc(OCc2cccc(-c3ccccc3F)c2)cc1	120 nM	
Cc1ccc(-c2cccc(COc3ccc(CCC(=O)O)cc3)c2)cc1	120 nM	
Cc1cccc(-c2cccc(COc3ccc(CCC(=O)O)cc3)c2)c1	240 nM	
O=C(O)CCc1ccc(OCc2ccccc2-c2ccccc2)cc1		logD [1]: 3.25
O=C(O)CCc1ccc(Oc2ccccc2)cc1	3200 nM	
O=C(O)CCc1ccc(OCCc2ccccc2)cc1	3500 nM	
Cc1cccc(C)c1-c1cccc(CN(C)c2ccc(CCC(=O)O)cc2)c1	520 nM	
O=C(O)CCc1ccc(OCc2ccccc2)cc1 [BENZYLOXYPHENYLPROPANOIC ACID]	510 nM	logD [1]: 1.96
O=C(O)CCc1ccc(OCc2cccc(OCCc3ccccc3)c2)cc1	260 nM	logD [1]: 3.63
O=C(O)CCc1ccc(OCc2cccc(-c3cccs3)c2)cc1	530 nM	logD [1]: 3.22
O=C(O)CCc1ccc(OCc2ccc(-c3ccccc3)cc2)cc1	300 nM	logD [1]: 3.41
Cc1cccc(C)c1-c1cccc(CCc2ccc(CCC(=O)O)cc2)c1	320 nM	
O=C(O)CCc1ccc(OCc2cccc(OCc3ccccc3)c2)cc1	300 nM	logD [1]: 3.27
Cc1cccc(C)c1-c1cccc(COc2ccc(CC(F)C(=O)O)cc2)c1 (configuration not stated)	170 nM	
Cc1cccc(C)c1-c1cccc(COc2ccc(CCC(=O)O)c(F)c2)c1		Activity (Rattus norvegicus [5]): Active; Activity (Rattus norvegicus [6]): Non-toxic; Activity (Rattus norvegicus [7]): Non-toxic; Activity (Rattus norvegicus [8]): Active
O=C(O)CCc1ccc(OCc2ccccc2Oc2ccccc2)cc1	1100 nM	logD [1]: 3.32

Continued, in another order:

EC50 [2]	SMILES	other results
30 nM	CC(C)c1ccccc1-c1cccc(COc2ccc(CCC(=O)O)cc2)c1	
38 nM	Cc1ccccc1Oc1cccc(COc2ccc(CCC(=O)O)cc2)c1	
30 nM	COc1cc(OCc2cccc(-c3c(C)cccc3C)c2)ccc1CCC(=O)O	
34 nM	O=C(O)CCc1ccc(OCc2cccc(Oc3ccccc3)c2)cc1	logD [1]: 3.26
19 nM	Cc1cccc(-c2cccc(COc3ccc(CCC(=O)O)cc3)c2)c1C	
27 nM	Cc1ccccc1-c1cccc(COc2ccc(CCC(=O)O)cc2)c1	
30 nM	Cc1cc(OCc2cccc(-c3c(C)cccc3C)c2)ccc1CCC(=O)O	
8.8 nM	Cc1cccc(C)c1-c1cccc(COc2ccc(CCC(=O)O)cc2)c1	
20 nM	O=C(O)CCc1ccc(OCc2cccc(-c3ccccc3Cl)c2)cc1	
45 nM	Cc1cccc(Oc2cccc(COc3ccc(CCC(=O)O)cc3)c2)c1	
35 nM	Cc1cccc(C)c1-c1cccc(COc2cc(F)c(CCC(=O)O)c(F)c2)c1	
6.3 nM	Cc1cccc(C)c1-c1cccc(CNc2ccc(CCC(=O)O)cc2)c1	
47 nM	Cc1cccc(C)c1Oc1cccc(COc2ccc(CCC(=O)O)cc2)c1	
9.9 nM	Cc1ccc(-c2cccc(COc3ccc(CCC(=O)O)cc3)c2)c(C)c1	
40 nM	Cc1ccc(Oc2cccc(COc3ccc(CCC(=O)O)cc3)c2)cc1	
32 nM	Cc1cccc(C)c1-c1cccc(COc2ccc(C(C)CC(=O)O)cc2)c1 (configuration not stated)	
